Assays:
Assay type in all cases: functional, cell-based
NCI-H460 = assay: Cytotoxicity against human NCI-H460 cells after 48 hrs by MTT assay; conditions: NCI-H460, 48 h
In short: (§1)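 Cells in exponential growth were trypsinised, centrifuged at 180 × g for 3 min, resuspended at 5 × 10^4 cells/ml and seeded. After 48 h drug exposure, MTT (1 mg/mL) added for 4 h. Formazan dissolved in DMSO, OD read at 570 nm. Each dose run in triplicate. IC50 derived from mean OD and reported as the mean of three independent assays.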

HepG2 = assay: Cytotoxicity against human HepG2 cells after 48 hrs by MTT assay; conditions: HepG2, 48 h; in short: as §1
MCF7 = assay: Cytotoxicity against human MCF7 cells after 48 hrs by MTT assay; conditions: MCF7, 48 h; in short: as §1

Q: For CN(C)CCC(=O)Nc1ccc2c(c1)C(=O)c1cccc3ccnc-2c13, which IC50 (NCI-H460) is on record?
A: 6.71 µM

Q: What about the IC50 (HepG2) of the same molecule?
A: 7.74 µM

Q: And the IC50 (MCF7)?
A: 9.11 µM

Q: For CN(C)CCCC(=O)Nc1ccc2c(c1)C(=O)c1cccc3ccnc-2c13, which IC50 (NCI-H460) is on record?
A: 19.3 µM

Q: And the IC50 (HepG2)?
A: 29.8 µM

Q: What about the IC50 (MCF7) of the same molecule?
A: 11.5 µM

Q: Which results are given for O=C(CCNCCO)Nc1ccc2c(c1)C(=O)c1cccc3ccnc-2c13?
A: IC50 (NCI-H460): 2.36 µM; IC50 (HepG2): 3.88 µM; IC50 (MCF7): 4.3 µM

Q: With Nc1ccc2c(c1)C(=O)c1cccc3ccnc-2c13 as the molecule, how does the IC50 (NCI-H460) read?
A: 35.5 µM

Q: What about the IC50 (HepG2) of the same molecule?
A: 19.7 µM

Q: And the IC50 (MCF7)?
A: 20.4 µM

Q: Which results are given for O=C(CCN1CCCC1)Nc1ccc2c(c1)C(=O)c1cccc3ccnc-2c13?
A: IC50 (NCI-H460): 16.7 µM; IC50 (HepG2): 8.18 µM; IC50 (MCF7): 7.96 µM

Q: For O=C(CCCN1CCCC1)Nc1ccc2c(c1)C(=O)c1cccc3ccnc-2c13, which IC50 (NCI-H460) is on record?
A: 9.08 µM

Q: And the IC50 (HepG2)?
A: 12.9 µM

Q: What about the IC50 (MCF7) of the same molecule?
A: 27.4 µM

Q: Which results are given for CN(C)CC(=O)Nc1ccc2c(c1)C(=O)c1cccc3ccnc-2c13?
A: IC50 (NCI-H460): 9.22 µM; IC50 (HepG2): 9.69 µM; IC50 (MCF7): 17.5 µM

Q: What does the source list for CN(C)CCNCCC(=O)Nc1ccc2c(c1)C(=O)c1cccc3ccnc-2c13?
A: IC50 (NCI-H460): 30.3 µM; IC50 (HepG2): 21 µM; IC50 (MCF7): 28.1 µM

Q: Which results are given for O=C(CN1CCCC1)Nc1ccc2c(c1)C(=O)c1cccc3ccnc-2c13?
A: IC50 (NCI-H460): 2.09 µM; IC50 (HepG2): 8.14 µM; IC50 (MCF7): 11.8 µM

Q: With CCN(CC)CCC(=O)Nc1ccc2c(c1)C(=O)c1cccc3ccnc-2c13 as the molecule, how does the IC50 (NCI-H460) read?
A: 4.99 µM

Q: What about the IC50 (HepG2) of the same molecule?
A: 12.1 µM

Q: And the IC50 (MCF7)?
A: 12.7 µM

Q: What does the source list for O=C1c2ccccc2-c2nccc3cccc1c23?
A: IC50 (HepG2): > 100 µM; IC50 (MCF7): > 100 µM

Q: How did the IC50 (NCI-H460) turn out when O=C(CCN1CCCCC1)Nc1ccc2c(c1)C(=O)c1cccc3ccnc-2c13 was run?
A: 4.23 µM

Q: What about the IC50 (HepG2) of the same molecule?
A: 6.36 µM

Q: And the IC50 (MCF7)?
A: 5.07 µM

Source: ChEMBL document CHEMBL1156677, “Oxoisoaporphine alkaloid derivatives: synthesis, DNA binding affinity and cytotoxicity” (Eur J Med Chem, 2008)
